Key:
[1] = system: Trypanosoma brucei rhodesiense; assay: Antitrypanosomal activity against Trypanosoma brucei rhodesiense infected in vervet monkey assessed as body weight change at 10 mg/kg, po administered on day 14 post infection for 5 days; assay type: functional
[2] = system: Trypanosoma brucei rhodesiense; assay: Antitrypanosomal activity against Trypanosoma brucei rhodesiense infected in vervet monkey 483 assessed as time to detect parasitemia in wet films of blood at 3 mg/kg, po administered on day 7 post infection for 5 days by hematocrit centrifugation technique; assay type: functional
In short: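 Parasitemia was monitored from 3 days p.i. in ear-prick or inguinal venous blood. Methods were wet-film microscopy (detection limit 10^5 trypanosomes/ml) and hematocrit centrifugation technique (detection limit 10^3 trypanosomes/ml). Drug was given once daily by oral gavage: 5 days from day 7 p.i., or 10 days from day 28 p.i.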

[3] = system: Trypanosoma brucei rhodesiense; assay: Antitrypanosomal activity against Trypanosoma brucei rhodesiense infected in vervet monkey 471 assessed as time to detect parasitemia at 10 mg/kg, po administered on day 14 post infection for 5 days; assay type: functional
[4] = system: Trypanosoma brucei rhodesiense; assay: Antitrypanosomal activity against Trypanosoma brucei rhodesiense infected in vervet monkey 520 assessed as time to detect CSF parasitosis at 10 mg/kg, po administered on day 28 post infection for 10 days measured after 14 to 21 days by microscopy; assay type: functional
In short: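 Trypanosomes and white cells in free-flowing CSF were counted by hemocytometer. Negative CSF was centrifuged and re-examined. Samples still negative were inoculated at 0.2 ml intraperitoneally into two mice each. Drug was given once daily by oral gavage: 5 days from day 7 p.i., or 10 days from day 28 p.i.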

[5] = system: Trypanosoma brucei rhodesiense; assay: Antitrypanosomal activity against Trypanosoma brucei rhodesiense infected in vervet monkey assessed as body weight change at 3 mg/kg, po administered on day 7 post infection for 5 days measured on day 28 post treatment; assay type: functional
In short: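 Body weight change is given as percent of the mean preinfection weight (n=3 per group). It was recorded at day 0 p.t., day 28 p.t. and end point. Oral gavage was once daily: 5 days from day 7 p.i., or 10 days from day 28 p.i.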

[6] = system: Trypanosoma brucei rhodesiense; assay: Antitrypanosomal activity against Trypanosoma brucei rhodesiense infected in vervet monkey assessed as change in packed cell volume at 3 mg/kg, po administered on day 7 post infection for 5 days; assay type: functional
In short: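 Vervet monkeys, three per group, were infected intravenously with T. b. rhodesiense KETRI 2537. From day 7 p.i., a drug suspension was given by oral gavage once daily for 5 consecutive days. Packed cell volume was expressed as % change from the group's mean preinfection value. PCV was read at day 0 p.t., day 28 p.t. and endpoint, with follow-up to 180 days p.t.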

[7] = system: Trypanosoma brucei rhodesiense; assay: Antitrypanosomal activity against Trypanosoma brucei rhodesiense infected in vervet monkey 471 assessed as time to detect parasitemia in wet films of blood at 10 mg/kg, po administered on day 14 post infection for 5 days by hematocrit centrifugation technique

Structure (SMILES): CONC(=N)c1ccc(-c2ccc(-c3ccc(C(=N)NOC)cc3)o2)cc1 [PAFURAMIDINE]
- Activity [1]: -4.2%
- Time [2]: 66 days
- Time [3]: 56 days
- Time [4]: 119 days
- Activity [5]: -6.6%
- Activity [6]: -9.4%
- Time [7]: 87 days

— ChEMBL document CHEMBL1649125, “Efficacy of the novel diamidine compound 2,5-Bis(4-amidinophenyl)- furan-bis-O-Methlylamidoxime (Pafuramidine, DB289) against Trypanosoma brucei rhodesiense infection in vervet monkeys after oral administration” (2009)
